# In ChEMBL document CHEMBL2390836, “Synthesis and antitumor activities of naturally occurring oleanolic acid triterpenoid saponins and their derivatives” (Eur J Med Chem, 2013):
# What was measured:
# Type in all cases: functional, cell-based
# A549 = assay: Cytotoxicity against human A549 cells after 72 hrs by sulforhodamine B assay; conditions: A549, 72 h
# Procedure, shortened: (§1)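 Cells seeded in 96-well plates and exposed in triplicate to a concentration gradient at 37 °C for 72 h. Total protein staining with sulforhodamine B was the read-out. IC50 was calculated by the Logit method from at least three independent experiments.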
# A-375 = assay: Cytotoxicity against human A375 cells after 72 hrs by sulforhodamine B assay; conditions: A-375, 72 h; procedure, shortened: as §1
# HL-60 = assay: Cytotoxicity against human HL60 cells after 72 hrs by MTT assay; conditions: HL-60, 72 h
# Procedure, shortened: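 HL-60 human promyelocytic leukemia cells were plated in 96 wells and treated in triplicate with graded concentrations at 37 °C for 72 h. Viability was read by MTT reduction. IC50 was obtained by the Logit method from at least three independent experiments.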
SMILES,IC50 (A549),IC50 (A-375),IC50 (HL-60)
C[C@@H]1O[C@@H](O[C@@H]2[C@@H](O)[C@H](O[C@H]3CC[C@]4(C)[C@H]5CC=C6[C@@H]7CC(C)(C)CC[C@]7(C(=O)O)CC[C@@]6(C)[C@]5(C)CC[C@H]4C3(C)C)O[C@H](CO)[C@H]2O)[C@H](O)[C@H](O)[C@H]1O,> 20 µM,> 20 µM,> 20 µM
COc1cccc2c1C(=O)c1c(O)c3c(c(O)c1C2=O)C[C@@](O)(C(=O)CO)C[C@@H]3O[C@H]1C[C@H](N)[C@H](O)[C@H](C)O1 [DOXORUBICIN],0.56 µM,0.75 µM,0.9 µM
C[C@@H]1O[C@@H](O[C@H]2[C@H](O[C@H]3CC[C@]4(C)[C@H]5CC=C6[C@@H]7CC(C)(C)CC[C@]7(C(=O)O)CC[C@@]6(C)[C@]5(C)CC[C@H]4C3(C)C)OC[C@@H](O)[C@@H]2O)[C@H](O)[C@H](O[C@@H]2O[C@H](CO)[C@@H](O[C@@H]3O[C@H](CO)[C@@H](O)[C@H](O)[C@H]3O)[C@H](O)[C@H]2O)[C@H]1O,7.8 µM,6.1 µM,2.5 µM
C[C@@H]1O[C@@H](O[C@H]2[C@H](O[C@H]3CC[C@]4(C)[C@H]5CC=C6[C@@H]7CC(C)(C)CC[C@]7(C(=O)O)CC[C@@]6(C)[C@]5(C)CC[C@H]4C3(C)C)OC[C@H](O)[C@@H]2O)[C@H](O)[C@H](O[C@@H]2O[C@H](CO)[C@@H](O[C@@H]3O[C@H](CO)[C@@H](O)[C@H](O)[C@H]3O)[C@H](O)[C@H]2O)[C@H]1O,7.9 µM,5.9 µM,3.5 µM
C[C@@H]1O[C@@H](O[C@H]2[C@H](O[C@H]3CC[C@]4(C)[C@H]5CC=C6[C@@H]7CC(C)(C)CC[C@]7(C(=O)O)CC[C@@]6(C)[C@]5(C)CC[C@H]4C3(C)C)OC[C@H](O)[C@@H]2O)[C@H](O)[C@H](O[C@@H]2O[C@H](CO)[C@@H](O)[C@H](O)[C@H]2O)[C@H]1O,16.7 µM,12.1 µM,6.1 µM
